The record followed here is PMC9089800 (RSC Advances, 2018).

One series concerns MCF7. Nature of the series: MTT growth inhibition / cytotoxicity assay, MCF7. It is filed as cell-based, human.
The next series has as its system MDA-MB-231. In words: MTT growth inhibition / cytotoxicity assay, MDA-MB-231. The series is classed as cell-based, human.
The next series concerns MCF10A. Nature of the series: cells. It is filed as cell-based. The following applies: 48 h; for IC50: Homo sapiens, MCF-10A, read-out: IC50 in μM MCF10A; for cytotoxic effect on normal breast epithelial MCF10A cells (in words): MTT.
Series [1] relates to MCF7 cells. In words: Cell cycle analysis by FACS. It is filed as cell-based, human. Conditions: MCF7, 24 h; 30 μM of 9, 20 μM of 10. In short, it runs like this: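 Cells seeded a day before; treated 24 h with test compound or DMSO vehicle (final DMSO <0.02%). Cells trypsinised, pelleted at 4 °C, fixed overnight at 4 °C in chilled 95% ethanol, and PBS-washed. Stained with propidium iodide plus RNase in PBS/2 mM MgCl2 for 20 min at 37 °C, then acquired by flow cytometry. Three repeats; mean sub-G1 population plotted.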

In series [2] the test system is MCF7 cells. In words: DNA fragmentation assay. The following applies: MCF7, 24 h; 30 μM of 9, 20 μM of 10. It is filed as cell-based, human.
The subject of another series is caspase 9. In words: Western blot for apoptotic pathway. The series is classed as cell-based, human. Conditions: MCF7, 24 h; 30 μM of 9, 20 μM of 10. In short, it runs like this:
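MCF7 cells exposed 24 h to DMSO vehicle or test compound. Lysed 20 min on ice in Tris pH 7.4/EDTA/NaCl/NaF/orthovanadate/0.5% Triton X-100, then cleared at 16000 × g at 4 °C. Protein quantified by Bradford; samples boiled in Laemmli buffer. SDS-PAGE, PVDF transfer, 3% milk/TBST block. Anti-caspase 9 overnight at 4 °C; HRP secondary; chemiluminescent detection.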
Background: In western blotting, separated proteins are transferred to a membrane and probed.

Series [3] concerns MCF7 cells. Nature of the series: Immunostaining. The series is classed as cell-based, human. The following applies: IC50 concentration, 12 hours. The gist of the method: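 Cells grown overnight as a monolayer on coverslips, then exposed to test compound for 12 h. Fixed in 3.7% formaldehyde for 20 min at room temperature in the dark. Permeabilised with 0.5% Tween-20 for 30 min, then blocked with 3% BSA. Stained 1 h with anti-α-tubulin, then 1 h with Alexa Fluor 594 secondary. DNA counterstained with Hoechst; mounted in DABCO/glycerol.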

Where [4] appears, read: Homo sapiens, MCF7, 48 h, read-out: IC50 in μM MCF7, MTT, 48 h, 0–100 μM.
Where [5] appears, read: read-out: IC50 in μM MCF7, MTT, 48 h, 0–100 μM.

Read-outs that look alike come from different tables or passages of the source.

Regarding `C=C1[C@@H]2[C@H]3OC(=O)C(=C)[C@@H]3CCC(=C)[C@@H]2C[C@@H]1O` [Compound 2, Zaluzanin C], in the series on MCF7 (setting [4]), the IC50 (usually the concentration at which inhibition is half-maximal) is > 100 µM. The “IC50 in μM MCF7” value in the series on MCF7 (MTT, 48 h, 0–100 μM) is “inactive”. Further, the “IC50 in μM MDA-MB-231” value with MDA-MB-231 (48 h, 0–100 μM) was “inactive”.
Take `C=C1[C@@H]2[C@H]3OC(=O)[C@@H](CN[C@H](C)c4cccc5ccccc45)[C@@H]3CCC(=C)[C@@H]2C[C@@H]1O` [Compound 10, (3R,3aS,6aR,8S,9aR,9bS)-8-Hydroxy-6,9-dimethylene-3-((((R)-1-(naphthalen-1-yl)ethyl)amino)methyl)decahydroazuleno[4,5-b] furan-2(3H)-one]: in the series on MCF10A, the IC50 is > 100 µM and the “cytotoxic effect on normal breast epithelial MCF10A cells (in words)” value is “minimal cytotoxic effect”. The “apoptotic (sub-G1) population” value in the series with MCF7 cells [1] is reported as “significantly increased the apoptotic populations”. Further, the “fragmentation of genomic DNA (ladder on agarose gel)” value in the series with MCF7 cells [2] is on record as “substantial fragmented DNA ladder”. Besides, the “apoptotic pathway (caspase 9 immunoblot)” value in the series with caspase 9 is on record as “cleavage of caspase 9”. For the same compound, the “DNA fragmentation by Hoechst staining, tubulin morphology” value with MCF7 cells [3] was “fragmented DNA”.
For `C=C1[C@@H]2[C@H]3OC(=O)[C@@H](CN[C@H](C)c4cccc5ccccc45)[C@@H]3CCC(=C)[C@@H]2C[C@@H]1OC(C)=O` [Compound 9, (3R,3aS,6aR,8S,9aR,9bS)-6,9-Dimethylene-3-((((R)-1-(naphthalen-1-yl)ethyl)amino)methyl)-2-oxododecahydroazuleno[4,5-b]furan-8-yl acetate], the values for the IC50 with MCF7 (setting [4]), in the series on MCF7 (setting [5]) and in the series on MCF10A were < 50 µM, 30 ± 0.7 µM and 42 ± 4.1 µM, respectively. The “cytotoxic effect on normal breast epithelial MCF10A cells (in words)” value in the series with MCF10A is on record as “potent cytotoxic effect”. Moreover, the “apoptotic (sub-G1) population” value with MCF7 cells [1] is recorded as “significantly increased the apoptotic populations”. The “fragmentation of genomic DNA (ladder on agarose gel)” value in the series with MCF7 cells [2] is recorded as “substantial fragmented DNA ladder”. Further, the “apoptotic pathway (caspase 9 immunoblot)” value with caspase 9 is “cleavage of caspase 9”. The “DNA fragmentation by Hoechst staining, tubulin morphology” value in the series with MCF7 cells [3] is “fragmented DNA”.
As to `C=C1[C@@H]2[C@H]3OC(=O)[C@@H](CN4CCC(O)CC4)[C@@H]3CCC(=C)[C@@H]2C[C@@H]1O` [Compound 14, (3R,3aS,6aR,8S,9aR,9bS)-8-Hydroxy-3-((4-hydroxypiperidin-1-yl)methyl)-6,9-di-methylenedecahydroazuleno[4,5-b]furan-2(3H)-one], the IC50 with MCF7 (setting [4]) is < 50 µM; with MCF7 (setting [5]), 40 ± 2.16 µM; in the series on MDA-MB-231 (read-out: IC50 in μM MDA-MB-231, 48 h, 0–100 μM), 25 ± 2.3 µM; in the series with MCF10A, > 50 µM. Besides, the “apoptotic (sub-G1) population” value with MCF7 cells [1] is on record as “induced apoptosis to a lesser extent”.
`C=C1[C@@H]2[C@H]3OC(=O)[C@@H](CN[C@@H](C)c4cccc5ccccc45)[C@@H]3CCC(=C)[C@@H]2C[C@@H]1OC(C)=O` [Compound 7, (3R,3aS,6aR,8S,9aR,9bS)-6,9-Dimethylene-3-((((S)-1-(naphthalen-1-yl)ethyl)amino)methyl)-2-oxododecahydroazuleno[4,5-b]furan-8-yl acetate]: the IC50 in the series on MCF7 (setting [4]) is > 100 µM.
Take `C=C1[C@@H]2[C@H]3OC(=O)[C@@H](CN4CCOCC4)[C@@H]3CCC(=C)[C@@H]2C[C@@H]1OC(C)=O` [Compound 17, (3R,3aS,6aR,8S,9aR,9bS)-6,9-Dimethylene-3-(morpholinomethyl)-2-oxododecahydroazuleno[4,5-b]furan-8-yl acetate]: the IC50 in the series with MCF7 (setting [4]) is > 100 µM.
